From ChEMBL document CHEMBL1157491, “Pyrazolopyridines as a novel structural class of potent and selective PDE4 inhibitors” (Bioorg Med Chem Lett, 2008) come the findings set out here.

Some results are limits rather than exact numbers.

Series [1] deals with 3',5'-cyclic-AMP phosphodiesterase 4B (Homo sapiens, UniProt Q07343). Kind of series: Inhibition of human PDE4B in Sf9 cells. Format: cell-based. In a few lines:
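Catalytic activity of human recombinant PDE4B enzyme was measured by scintillation proximity assay (SPA).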

Series [2] is described as follows: Inhibition of PDE3. The gist of the method:
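Inhibition of PDE3 isolated from bovine aorta, measured as loss of catalytic activity by scintillation proximity assay (SPA).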

Series [3] in a line: Inhibition of PDE5. In a few lines: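 Inhibition of human recombinant PDE5 catalytic activity, measured by scintillation proximity assay.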
Another series relates to PBMC. Kind of series: Inhibition of TNF alpha production in human PBMC cells by ELISA. Format: functional, cell-based. In a few lines:
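PBMCs were isolated from heparinised human blood by centrifugation on histopaque (1000g, 30 min), washed, and resuspended at 5 × 10⁵ cells/ml in RPMI1640 with 10% foetal calf serum, 1% L-glutamine and 1% penicillin/streptomycin. Cells were preincubated with compound for 1 h at 37 °C, 5% CO₂, then stimulated with LPS (1 ng/ml final) for a further 20 h.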
A general note: In an ELISA, binding on a coated surface is turned into a signal by an enzyme label.

Series [4] can be described thus: Selectivity for human PDE4B over PDE3.
Series [5] can be described thus: Selectivity for human PDE4B over PDE5.
Series [6] can be described thus: Half life in po dosed rat. In kind it is ADME, organism-based. To be noted: in vivo.
A short description of series [7]: Oral bioavailability in rat. As to conditions: in vivo. Format: ADME, organism-based.

Sequence of 3',5'-cyclic-AMP phosphodiesterase 4B (Q07343 whole entry): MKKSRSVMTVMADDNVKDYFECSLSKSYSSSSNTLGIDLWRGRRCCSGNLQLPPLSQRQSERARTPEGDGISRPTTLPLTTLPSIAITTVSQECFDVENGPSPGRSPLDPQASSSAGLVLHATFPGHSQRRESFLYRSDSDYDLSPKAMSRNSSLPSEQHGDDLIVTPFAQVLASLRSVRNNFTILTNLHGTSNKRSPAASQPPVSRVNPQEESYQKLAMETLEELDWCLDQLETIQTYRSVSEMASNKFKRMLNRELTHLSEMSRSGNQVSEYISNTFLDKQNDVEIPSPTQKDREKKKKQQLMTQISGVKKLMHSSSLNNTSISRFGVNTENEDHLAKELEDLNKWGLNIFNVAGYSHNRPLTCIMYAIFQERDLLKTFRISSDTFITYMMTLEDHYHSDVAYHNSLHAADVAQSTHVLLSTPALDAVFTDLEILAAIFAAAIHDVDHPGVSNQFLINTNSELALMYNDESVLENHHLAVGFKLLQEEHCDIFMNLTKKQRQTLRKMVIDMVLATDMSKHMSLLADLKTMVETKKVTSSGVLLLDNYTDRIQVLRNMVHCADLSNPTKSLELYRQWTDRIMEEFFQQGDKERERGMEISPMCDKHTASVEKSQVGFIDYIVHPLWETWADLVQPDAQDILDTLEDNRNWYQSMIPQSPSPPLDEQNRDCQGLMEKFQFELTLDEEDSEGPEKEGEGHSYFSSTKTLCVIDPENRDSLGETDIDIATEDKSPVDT

For orientation: IC50 means the concentration at which inhibition is half-maximal. `CCOC(=O)c1cnc2c(cnn2CC)c1NC1CCOCC1` gave an IC50 in series [1] of 10 nM.
One may read the pIC50 as −log10 of the IC50, conventionally taken in molar units. Low values mean a large IC50, high ones a small IC50. Take `CCn1ncc2c(NC3CCOCC3)c(C(=O)NCC3CCCCC3)cnc21`: the IC50 in series [1] is 7.94 nM; in the series with PBMC it was 63.1 nM. The results for the pIC50 in series [2] and in series [3] were less than 4.5 and 5.5, respectively. For the same molecule, the Selectivity ratio in series [4] and in series [5] was greater than 100 each time.
In series [1], `CCOC(=O)CCn1ncc2c(NC3CCOCC3)c(C(=O)OCC)cnc21` gave an IC50 of 5010 nM.
Still for that read-out and setting: in the case of `CCOC(=O)c1cnc2c(cnn2CC)c1NC1CCCC1` it was 63.1 nM; in that of `CCOC(=O)c1cnc2c(cnn2CC)c1Nc1ccc(OC)cc1`, 1000 nM.
As to `CCOC(=O)c1cnc2c(cnn2C(C)C)c1NC1CCOCC1`, the IC50 in series [1] is 200 nM.
Still for that read-out and setting: in the case of `CCCCNc1c(C(=O)OCC)cnc2c1cnn2CC` [CARTAZOLATE] it was 200 nM; in that of `CCOC(=O)c1cnc2c(cnn2CC)c1NCC(C)C`, 15.8 nM.
In the case of `CCC(CC)CNC(=O)c1cnc2c(cnn2CC)c1NC1CCOCC1`, the IC50 in series [1] was 20 nM; in the series with PBMC, 79.4 nM. In addition, the pIC50 in series [2] is less than 4.5; in series [3], 4.8. For the same molecule, the Selectivity ratio in series [4] and in series [5] was greater than 100 in each case.
`CCOC(=O)c1cnc2c(cnn2Cc2ccccc2)c1NC1CCOCC1` had a concentration for half-maximal inhibition (IC50) in series [1] of 3980 nM.
`CCn1ncc2c(NC3CCOCC3)c(C(=O)NC3CC3)cnc21` gave an IC50 in series [1] of 100 nM. Moreover, the Selectivity ratio in series [4] and in series [5] was greater than 100 in each case.
With `CCOC(=O)c1cnc2c(cnn2CC)c1N(C)C1CCOCC1`, in series [1], the IC50 was 251 nM.
On to `CCn1ncc2c(NC3CCOCC3)c(C(=O)NC3CCCC3)cnc21`, for which the 50% inhibitory concentration (IC50) in series [1] was 50.1 nM; with PBMC, 158 nM. Also, the pIC50 in series [2] was less than 4.5; in series [3], less than 4.7. The Selectivity ratio in series [4] and in series [5] was greater than 100 each time.
In series [1], `CCn1ncc2c(NC3CCOCC3)c(C(=O)NC3CCN(C(C)=O)CC3)cnc21` had an IC50 of 126 nM. For the same molecule, the Selectivity ratio in series [4] and in series [5] was greater than 100 each time.
The molecule `CCOC(=O)c1cnc2c(cnn2CCO)c1NC1CCOCC1` showed an IC50 in series [1] of 158 nM.
On to `CCOC(=O)c1cnc2c(cnn2CC)c1NCc1ccc(F)cc1`, for which the 50% inhibitory concentration (IC50) in series [1] is 316 nM.
On the same count and under the same terms, in the case of `CCCn1ncc2c(NC3CCOCC3)c(C(=O)OCC)cnc21` it was 100 nM; in that of `CCOC(=O)c1cnc2c(cnn2-c2ccccc2)c1NC1CCOCC1`, 3160 nM.
Still for that read-out and setting: in the case of `CCOC(=O)c1cnc2c(cnn2CC)c1N1CCCC1` it was 631 nM.
On the same count and under the same terms, in the case of `CCOC(=O)c1cnc2c(cnn2CC)c1NS(=O)(=O)c1ccccc1` it was greater than 31600 nM; in that of `CCOC(=O)c1cnc2c(cnn2C)c1NC1CCOCC1`, 251 nM.
Turning to `CCOC(=O)c1cnc2c(cnn2CC)c1Nc1ccccc1`, inhibition in series [1] was half-maximal at 158 nM (IC50).
With `CCn1ncc2c(NC3CCOCC3)c(C(=O)Nc3ccc(F)cc3)cnc21`, the pIC50 in series [2] is less than 4.5; in series [3], less than 4.7. This molecule also showed an IC50 in the series with PBMC of 39.8 nM. Moreover, the Selectivity ratio in series [4] and in series [5] was greater than 100 throughout.
On to `CCOC(=O)c1cnc2[nH]ncc2c1NC1CCOCC1`, for which the IC50 in series [1] was 2000 nM.
Usually half-life stands for how long it takes for the measured level to halve. A low value points to fast loss. One may read the bioavailability as the share of a dose that reaches the circulation, judged against a reference dose that is usually intravenous. On to `CCn1ncc2c(NC3CCOCC3)c(C(=O)NCc3ccccc3)cnc21`, for which the values for the pIC50 in series [2] and in series [3] were less than 4.5 and 5.7, respectively. The molecule further showed an IC50 in the series on PBMC of 20 nM. Further, the Selectivity ratio in series [4] and in series [5] was greater than 100 in each case. Moreover, the half-life in series [6] was 1.6 h. For the same molecule, the bioavailability in series [7] amounted to 35%.
As for `CCOC(=O)c1cnc2c(cnn2CC)c1NC(=O)c1ccccc1`, in series [1], the IC50 was 2510 nM.
In turn, `CCn1ncc2c(NC3CCOCC3)c(C(=O)N(C)Cc3ccccc3)cnc21` gave an IC50 in series [1] of 50.1 nM. Further, the Selectivity ratio in series [4] and in series [5] was greater than 100 throughout.
In the case of `CCn1ncc2c(NC3CCOCC3)c(C(=O)N3CCCC3)cnc21`, in series [1], the 50% inhibitory concentration (IC50) is 158 nM. Also, the Selectivity ratio in series [4] and in series [5] was greater than 100 each time.
`CCn1ncc2c(NC3CCOCC3)c(C(N)=O)cnc21`: the concentration for half-maximal inhibition (IC50) in series [1] is 25.1 nM; in the series with PBMC, 79.4 nM. Besides, the values for the pIC50 in series [2] and in series [3] were less than 4.5 and 4.8, respectively. For the same molecule, the Selectivity ratio in series [4] and in series [5] was greater than 100 throughout.
